Bioassay records: PubChem, several laboratories
NPY-Y2 antag = antagonists of human neuropeptide Y receptor Y2. P49146. NPY-Y2 expressing cells, antagonist mode. inhibition, % at 2.7 µM. actives 0.99% (n = 140,000); in the data active means inhibition above about 17%;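 further: 0% = vehicle with agonist challenge and 100% = reference antagonist with challenge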
EP2 antag = EP2 receptor (human) inhibition | inhibition, % at 25 µM | C6 glioma cells expressing human EP2, cAMP TR-FRET; cells stimulated with saturating PGE2 | P43116 | actives 0.52% (n = 260,000);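 active means percent inhibition above 40 after rounding to a whole number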;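 further: rat C6 glioma host cells with rolipram phosphodiesterase inhibitor present; the protocol text gives 20 µM as final concentration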
NPY1 pot ag = potentiates or activates human NPY-Y1 receptor; P25929; NPY-Y1 expressing cells, potentiator/agonist activation; activation, % at 3.6 µM; actives 0.37% (n = 220,000); in the data active means activation above about 33%, passing the limit was not always enough;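 further: cells stimulated with NPY at EC10 then isoproterenol at EC100; 0% = low agonist plus stimulus and 100% = saturating agonist plus stimulus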
Target sequence (P25929 whole entry, looked up): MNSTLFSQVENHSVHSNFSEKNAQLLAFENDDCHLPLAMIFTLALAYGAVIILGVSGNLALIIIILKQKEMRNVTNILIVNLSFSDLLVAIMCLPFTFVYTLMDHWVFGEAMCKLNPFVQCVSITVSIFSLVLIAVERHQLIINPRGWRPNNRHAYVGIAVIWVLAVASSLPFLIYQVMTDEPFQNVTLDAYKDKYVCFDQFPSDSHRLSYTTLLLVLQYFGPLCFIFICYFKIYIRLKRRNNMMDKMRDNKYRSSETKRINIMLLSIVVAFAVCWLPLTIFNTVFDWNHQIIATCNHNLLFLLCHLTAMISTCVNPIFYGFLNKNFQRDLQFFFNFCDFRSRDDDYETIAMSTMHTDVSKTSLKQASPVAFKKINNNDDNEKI
NPY-Y1 antag = blocks the human neuropeptide Y Y1 receptor; inhibition, % at 3.6 µM; actives 1% (n = 200,000); HEK293-CNG Y1 cells, membrane potential fluorescence; NPY at EC95, then isoproterenol; P25929;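 active means inhibition above the campaign mean inhibition of all tested compounds plus 3 SD, cut at about 20% in these data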;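 further: 0% = DMSO wells given NPY plus isoproterenol and 100% = isoproterenol alone without NPY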
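Material: Y1- and CNG-channel-expressing HEK293 cells / Probe or stimulus: NPY 25 nM then isoproterenol 1 µM plus Ro 20-1724 25 µM / Doses: 3.6 µM single dose, DMSO 0.4% / Schedule: compound incubation 1 h at room temperature, readout 45 min post-stimulation / Signal: membrane potential fluorescence / Benchmarks: isoproterenol-only wells as full block versus NPY-plus-isoproterenol wells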
EP2 modulator = EP2 receptor (human) modulation | P43116 | EP2-expressing cells, cAMP HTRF FRET, PGE2 co-stimulation | induction, % at 25 µM | actives 0.83% (n = 260,000);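 active means compounds whose cAMP rise, as percent of the full-agonist control response, exceeds 60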;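 further: rat C6 glioma line stably carrying human EP2 under a CMV promoter; the protocol text gives 20 µM as final concentration; 100% = response of wells given 1 µM PGE2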
NPY-Y2 PAM-ag = human NPY-Y2 potentiation or agonism, primary screen; cells expressing NPY-Y2, potentiator/agonist read-out; actives 0.45% (n = 220,000); activation, % at 3.6 µM; P49146; in the data active means activation above about 27%;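 further: cells stimulated with NPY near EC25 plus isoproterenol at EC100; 0% = vehicle plus submaximal agonist and 100% = vehicle plus saturating agonist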
Numbers without * were called inactive; nt = not tested or not shown. In the library only some 2.8% were active in any assay of this set; here they are far more common.

SMILES	NPY-Y2 antag	EP2 antag	NPY1 pot ag	NPY-Y1 antag	EP2 modulator	NPY-Y2 PAM-ag
O=C(c1ccco1)N1CCN(C2CCCCC2)CC1	nt	5	nt	nt	8	nt
Cc1ccc2cc(CN(CCN(C)C)C(=S)NC3CCCCC3)c(=O)[nH]c2c1	nt	10	nt	nt	-32	nt
CC[n+]1c(/C=C2\Sc3ccc4ccsc4c3N2C)ccc2cc(C)ccc21	nt	32	nt	nt	-61	nt
CC1CCCN(C(=O)CSc2nc3ccccc3n2CC(=O)NC(C)C)C1 (configuration not stated)	nt	11	nt	nt	-34	nt
C=CCc1ccccc1OCC(O)CN1CCN(c2ccccc2OC)CC1 (configuration not stated)	4	4	112*	-15	-8	102*
Cc1nc2sccn2c(=O)c1CCN1CCC(=C(c2ccc(F)cc2)c2ccc(F)cc2)CC1	39*	13	-58	29*	13	-21
Cc1ccc2c(c1)N(Cc1ccccn1)C(=O)C(C)O2 (configuration not stated)	2	6	-9	-4	11	-6
Cc1ccc(S(=O)(=O)N2C(=O)CCC2C(=O)NC2CCCC2)cc1 (configuration not stated)	nt	6	nt	nt	-2	nt
COc1ccc(O)c(-c2cc(-c3cccs3)[nH]n2)c1	-8	9	58*	-23	-32	42*
O=C(O)[C@H]1CN(C(=O)CN2CCCC2=O)C[C@@H]1c1ccc(F)cc1	nt	nt	nt	nt	0	nt
Cc1cc(N/N=C/c2ccc(O)c(C)c2O)nc(-c2ccccc2O)n1	-4	91*	25	-9	-7	28
c1ccc(CCN(Cc2ccccc2)C2CCN(C3CCCC3)CC2)cc1	nt	6	-14	21*	4	-48
COc1ccc(-c2c(C#N)c(N)nc3c2CCCC3)c(OC)c1	nt	7	nt	nt	38	nt
COc1ccc(C)cc1NC(=O)N1CCCc2ccccc21	nt	2	1	8	61*	-19
COc1ccc(NC(=O)CNCc2ccco2)c(OC)c1	nt	19	nt	nt	21	nt
CCOC(=O)c1sc(Nc2ccc(C)cc2C)nc1C	1	9	2	4	64*	-10
O=CN/C=C/c1cc(O)ccc1O	nt	111*	9	nt	-44	0
COc1ccc(N(C(=O)c2ccco2)C(C(=O)NC2CCCC2)c2ccccc2)cc1OC (configuration not stated)	nt	7	nt	nt	10	nt
Oc1c(Cl)cc(C(c2cc(Cl)c(O)c(Cl)c2)C(c2cc(Cl)c(O)c(Cl)c2)c2cc(Cl)c(O)c(Cl)c2)cc1Cl	nt	49*	nt	nt	28	nt
N#C/C(=C\c1ccc(N2CCOCC2)o1)c1nc2ccccc2[nH]1	1	42*	-12	-1	-34	-13
CC(C)COP(=O)(OCC(C)C)C(Nc1ccccc1)c1ccccc1 (configuration not stated)	nt	3	13	nt	70*	-5
O=C(O)C(O)Cc1c[nH]c2ccccc12 (configuration not stated)	5	18	-41	0	0	-19
N#Cc1c(N(CCO)CCO)nc(N)c2c(N)nc3c(c12)CC(=O)N3Cc1cccs1	nt	21	-6	nt	-23	2
O=C(Cn1nc2c3ccccc3nc(C3CC3)n2c1=O)N1CCCCC1	nt	nt	nt	nt	1	nt
COc1ccc(-c2nc(C#N)c(NCc3ccc(F)cc3)o2)cc1OC	24*	-3	-10	24*	-39	-20
SMILES	NPY-Y2 antag	EP2 antag	NPY1 pot ag	NPY-Y1 antag	EP2 modulator	NPY-Y2 PAM-ag
O=C(N/N=C/c1ccc(Cl)cc1)c1sccc1OCc1ccc(F)cc1	113*	11	-227	109*	34	-153
Cc1cccc(C2(O)CCN(C(=O)c3cc(-c4ccccn4)n[nH]3)CC2)c1	nt	4	nt	nt	-33	nt
COc1ccccc1NS(=O)(=O)c1cc([N+](=O)[O-])ccc1N/N=C/c1c[nH]c2ccccc12	-5	11	39*	-4	-31	34*
C[C@@H]1CC=C[C@H]2[C@H]1C(=O)N(Cc1ccccc1)[C@H]2c1ccc(C(F)(F)F)cc1	nt	8	nt	nt	61*	nt
CCSc1nc2ccccc2c(=O)n1C1CCOC(C)(C)C1 (configuration not stated)	nt	8	-9	6	61*	7
O=C(O)[C@H]1CCCC[C@H]1C(=O)Nc1ccc(Nc2ccccc2)cc1	-4	14	49*	-9	-2	34*
Clc1ccc(/C=N/NC(=Nc2ccccc2)c2ccccn2)c(Cl)c1	7	nt	-3	18	61*	7
O=S(=O)(NCCc1ccccc1)c1ccc(S(=O)(=O)N2CCCCCC2)cc1	nt	15	nt	nt	-25	nt
CCOC(=O)C1=C(C)N(CCOC)C(=O)/C1=C\c1cccc(OC)c1	nt	9	nt	nt	-47	nt
COc1ccc(OCC(=O)O/N=C(\N)Cc2cccs2)cc1	3	6	-28	-2	12	0
CC1(C)OC(=O)C(=Cc2ccc(-c3ccc(S(N)(=O)=O)cc3)o2)C(=O)O1	nt	43*	-9	0	-88	1
COc1ccc(Cc2nc(C(=O)Nc3ccc(F)cc3)cs2)cc1	14	30	-33	13	-33	-29
CC(C)n1c(=S)[nH]c2scc(-c3cccs3)c2c1=O	nt	71*	-6	nt	-19	-9
CCN1/C(=C/c2ccc3cc(C)cc(C)c3[n+]2CC)Sc2cc(C)ccc21	nt	110*	-13	11	-49	10
CC(C)=Cc1oc2ccc([N+](=O)[O-])cc2c1N1CC(C)OC(C)C1 (configuration not stated)	nt	9	-13	0	62*	-3
Cc1nc2ccccc2nc1N1CCCC1	nt	4	-5	nt	-2	15
COc1ccc(CN(Cc2cccn2C)S(=O)(=O)c2ccc(C)cc2)cc1	nt	7	-20	nt	72*	-23
CCn1c(Cn2nnc(-c3ccccc3)n2)nnc1SCC(=O)Nc1cccc(C(C)=O)c1	-4	7	1	-8	-7	20
Cn1c(=O)[nH]c(=O)c2c1nc(Br)n2CC(=O)c1ccc(Cl)cc1	nt	27	nt	nt	-19	nt
CC(=O)c1ccc(S(=O)(=O)N(Cc2cc3cc(C)c(C)cc3[nH]c2=O)CC2COCCO2)cc1 (configuration not stated)	nt	15	nt	nt	-2	nt
